Experimental data published in ChEMBL document CHEMBL4014311, “Discovery of a Hepatitis C Virus NS5B Replicase Palm Site Allosteric Inhibitor (BMS-929075) Advanced to Phase 1 Clinical Studies” (J Med Chem, 2017).

Tests used:
Hepatitis C virus [1] = assay: Antiviral activity against HCV genotype 3a infected in human HuH7 cells after 3 days by luciferase reporter assay; assay type: functional, cell-based, Hepacivirus hominis; details: Huh-7, 72 h
Rattus norvegicus = assay: Toxicity in rat up to 100 mg/kg, po administered as single dose measured up to 2 weeks; assay type: organism-based; details: in vivo, 336 h
[2] = Cytotoxicity against human HuH7 cells after 3 days by CellTiter-Blue assay; assay type: cell-based, Huh-7
[3] = Drug uptake in Sprague-Dawley rat liver at 6 mg/kg, po administered via gavage after 24 hrs by LC/MS/MS analysis; assay type: ADME, organism-based; details: read-out: Drug uptake
Outline: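 Fasted rats were dosed orally in 90:10 PEG-400/ethanol; 6 h livers came from satellite animals. In the screening variant, n = 2 and plasma was taken to 6 h with livers at the terminal point. Livers were rinsed, blotted, weighed and homogenized in 2 volumes of 80% acetonitrile in HBSS per gram, then centrifuged. Supernatant and plasma were analysed by LC/MS/MS.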

[4] = Lipophilicity, log D of the compound by shake flask method; assay type: physicochemical; details: octanol/water
[5] = AUC in Sprague-Dawley rat at 6 mg/kg, po administered via gavage by LC/MS/MS analysis; assay type: ADME, organism-based; details: in vivo
Outline: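 Rats were fasted overnight with free access to water, then dosed by gastric gavage with an […] solution in 90:10 PEG-400/ethanol (v/v), n = 3 per group. EDTA plasma was sampled predose and at 15, 30, 45, 60 min and 2, 4, 6, 8, 24 h, then assayed by LC/MS/MS. Parameters come from noncompartmental analysis: Cmax observed directly, AUC by linear/log trapezoidal summation, F as dose-normalized PO/IV AUC ratio.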

[6] = Cmax in Sprague-Dawley rat at 6 mg/kg, po administered via gavage using docusate sodium/methocel/water formulation by LC/MS/MS analysis; assay type: ADME, organism-based; design: dose 6 mg/kg, route oral; details: in vivo
Outline: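 Rats were fasted overnight and gavaged with a suspension of spray-dried dispersion (10% w/w drug loading in 0.02:0.5:99.48 docusate/methocel/water), n = 3 per group. Serial EDTA plasma was taken predose to 24 h and assayed by LC/MS/MS. Analysis was noncompartmental: Cmax observed, AUC by linear/log trapezoids, F from dose-normalized PO versus IV AUC.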

[7] = Tmax in Sprague-Dawley rat at 6 mg/kg, po administered via gavage using docusate sodium/methocel/water formulation by LC/MS/MS analysis; assay type: ADME, organism-based; details: in vivo
Outline: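 Fasted rats gavaged at 6 mg/kg with a spray-dried dispersion suspension (10% w/w drug loading in 0.02:0.5:99.48 docusate/methocel/water). Serial plasma samples predose and at 15, 30, 45, 60 min and 2, 4, 6, 8, 24 h; n = 3. Plasma analyzed by LC/MS/MS. Tmax read directly from observed concentrations.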

[8] = Protein binding in monkey serum; assay type: ADME, cell-free, Macaca mulatta; details: rhesus monkey, read-out: PB (converted)
Hepatitis C virus [9] = assay: Antiviral activity against HCV genotype 4a infected in human HuH7 cells after 3 days by luciferase reporter assay; assay type: functional, cell-based, Hepacivirus hominis; details: Huh-7, 72 h
[10] = molecular target: T1, Nuclear receptor subfamily 1 group I member 2 (Homo sapiens, UniProt O75469); assay: Transactivation of PXR (unknown origin); assay type: ADME
T1 sequence (O75469 whole entry): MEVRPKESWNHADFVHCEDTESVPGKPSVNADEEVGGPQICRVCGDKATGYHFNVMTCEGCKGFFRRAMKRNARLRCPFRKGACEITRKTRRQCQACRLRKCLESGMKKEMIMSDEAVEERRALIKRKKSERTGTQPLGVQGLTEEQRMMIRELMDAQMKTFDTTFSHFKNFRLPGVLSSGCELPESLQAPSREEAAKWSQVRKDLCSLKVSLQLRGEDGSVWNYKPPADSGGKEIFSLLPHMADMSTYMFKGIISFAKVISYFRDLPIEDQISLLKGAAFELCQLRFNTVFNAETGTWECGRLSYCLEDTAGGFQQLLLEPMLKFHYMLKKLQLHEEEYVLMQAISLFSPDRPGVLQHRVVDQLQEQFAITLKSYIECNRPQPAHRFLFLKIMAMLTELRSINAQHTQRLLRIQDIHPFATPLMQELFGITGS

Homo sapiens = assay: Toxicity in human up to 400 mg/day, po for 14 days; details: in vivo, 336 h
Hepatitis C virus [11] = assay: Antiviral activity against HCV genotype 1b infected in human HuH7 cells after 3 days by luciferase reporter assay; assay type: functional, cell-based, Hepacivirus hominis; details: Hepatitis C virus, genotype 1b, Huh-7, 72 h; read-out: EC50
[12] = Ratio of drug uptake in Sprague-Dawley rat liver to plasma at 6 mg/kg, po administered via gavage after 24 hrs by LC/MS/MS analysis; assay type: ADME, organism-based
Outline: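 Rats fasted overnight, then dosed by gavage at 6 mg/kg in 90:10 PEG-400/ethanol (v/v). Plasma sampled serially from cannula into EDTA tubes predose and at 15, 30, 45, 60 min and 2, 4, 6, 8, 24 h; n = 3. Livers removed at 6 h (satellite animals) and 24 h, homogenized in 80% acetonitrile/HBSS, assayed by LC/MS/MS. Tmax taken directly from observed data.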

[13] = Protein binding in rat serum; assay type: ADME, cell-free; details: read-out: PB (converted)
[14] = Half life in human liver microsomes; assay type: ADME, microsome
[15] = Inhibition of HCV genotype 1b NS5B replicase C316N mutant infected in human HuH7 cells assessed as reduction of viral replication after 3 days by luciferase reporter assay; assay type: cell-based, Hepatitis C virus subtype 1b; details: Hepatitis C virus, Huh-7, 72 h
Hepatitis C virus [16] = assay: Antiviral activity against HCV genotype 2a infected in human HuH7 cells after 3 days by luciferase reporter assay; assay type: functional, cell-based, Hepacivirus hominis; details: Huh-7, 72 h
[17] = Cytotoxicity against human HepG2 cells; assay type: cell-based
[18] = Cytotoxicity against primary human hepatocytes; assay type: cell-based, Hepatocyte
Hepatitis C virus [19] = assay: Antiviral activity against HCV genotype 6a infected in human HuH7 cells after 3 days by luciferase reporter assay; assay type: functional, cell-based, Hepacivirus hominis; details: Huh-7, 72 h
[20] = Ratio of plasma concentration in human at 25 mg/day administered as single dose to EC50 for HCV genotype 1b NS5B C316N mutant infected in human HuH7 cells
Outline: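 Randomized, double-blind, placebo-controlled Phase I single ascending dose study in healthy volunteers. Single oral dose of an amorphous solid dispersion formulation with 30% drug loading, at doses up to 400 mg. Human plasma exposure was measured and set against the replicon EC50.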

CNC(=O)c1c(-c2ccc(F)cc2)oc2ccc(-c3cc(C(=O)NC4(c5ncccn5)CC4)ccc3C)c(F)c12 [BMS-929075]
EC50 (Hepatitis C virus [1]): 22 nM | Activity (Rattus norvegicus): Non-Toxic | CC50 at 72 h [2]: 60000 nM | concentration at 24 h [3]: 1.12 µM | logD [4]: 5.09 | AUC [5]: 54.5 µM·h | Cmax [6]: 14.7 µM | Tmax [7]: 4 h | fraction unbound [8]: 0.028 | EC50 (Hepatitis C virus [9]): 3 nM | EC50 [10]: > 50000 nM | Activity (Homo sapiens): Non-Toxic | EC50 (Hepatitis C virus [11]): 4 nM | Kp at 24 h [12]: 1.6 | fraction unbound [13]: 0.003 | half-life [14]: > 2 h | EC50 [15]: 18 nM | EC50 (Hepatitis C virus [16]): 481 nM | CC50 [17]: > 12500 nM | CC50 [18]: > 50000 nM | EC50 (Hepatitis C virus [19]): 5 nM | Ratio [20]: 10
